Screening data from PubChem BioAssay.
Only some compounds are listed: those with a hit (about 3.7% of all), similar ones and a draw of the others.
ERAP1 HTS inh: ERAP1 (human) enzyme inhibition. Q9NZ08. recombinant ERAP1, Leu-AMC fluorescence, 60 min. inhibition, % at 10.7 µM. actives 0.15% (n = 340,000). AID 652197;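 active means mean replicate inhibition of at least 30%, or all replicates individually reaching that 30% level; inactive means mean below 30% and not every replicate reaching it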;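 further: 0% = neutral control wells and 100% = L-leucinethiol positive control wells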
F508del corr: correctors of CFTR F508del function in bronchial epithelial cells | actives 0.36% (n = 350,000) | activity (quench increase), % at 7.58 µM | CFBE cells, YFP halide quenching; stimulated with forskolin plus potentiator P3; % fluorescence drop versus neutral controls;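 active means mean added fluorescence quench of at least 8% versus neutral control, with both replicates also reaching 8%; inconclusive means only one of the mean or replicate conditions met; inactive means mean below 8% and not both replicates reaching 8%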;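 further: cells transiently co-express mutant CFTR-F508del with the halide-sensitive YFP; corrector assay measuring rescue of mutant channel to the surface after 24 h compound exposure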
DENV2 CPE: inhibitors of DENV2 cytopathic effect | actives 1.7% (n = 350,000) | DENV2-infected cells, cytopathic effect rescue, plate reader | AID 651640 | CPE inhibition, % at 9.99 µM; in the data active means CPE inhibition above about 20%, passing the limit was not always enough; inconclusive means no clear call, values can overlap the other calls; tested in BHK-21 cells;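 further: 0% = median of neutral control wells and 100% = median of positive control wells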
E-selectin induc: E-selectin induction on HUVECs. P16581. HUVEC E-selectin immunofluorescence imaging; normalized: neutral wells 0, TNF-alpha wells 100. activation, % at 7.58 µM. actives 0.37% (n = 260,000). AID 686992;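 active means mean E-selectin-positive cell signal at least 10% of the positive control, reached in at least 60% of replicates, without over 20% cell loss; inconclusive means no rule given, readout overlaps actives, possibly toxicity-flagged; inactive means the rest, including those meeting only one limit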
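Test system: HUVEC | Signal: Immunofluorescence imaging | Read-out: Percent E-selectin-positive cells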
FGF22 binding: binders of recombinant human FGF22 by thermal shift; activity (Tm shift, normalised), % at 9.99 µM; SYPRO orange fluorescence; percent of sucrose octasulfate shift, DMSO zero; actives 1.5% (n = 340,000); AID 651658;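 active means mean Tm shift, scaled 0 neutral to 100 positive control, at about 1.3% or above, every replicate too, limit read from the data; inconclusive means no clear call, values can overlap the other calls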
Target sequence (Q9HCT0 whole entry, looked up): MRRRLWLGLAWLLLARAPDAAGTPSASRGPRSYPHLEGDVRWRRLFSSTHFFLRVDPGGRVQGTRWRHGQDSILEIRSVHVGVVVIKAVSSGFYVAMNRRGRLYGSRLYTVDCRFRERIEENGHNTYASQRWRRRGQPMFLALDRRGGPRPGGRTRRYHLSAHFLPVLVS
Active calls of the source: *; ? = inconclusive; . = no result shown.

SMILES	ERAP1 HTS inh	F508del corr	DENV2 CPE	E-selectin induc	FGF22 binding
C[C@H]1CN([C@@H](C)CO)S(=O)(=O)c2ccc(-c3ccc(C#N)cc3)cc2O[C@H]1CN(C)Cc1ccccn1	-1.1	1.7	-4.7	0.2	-0.3
C[C@@H](NC(=O)C[C@H]1C[C@H]2c3cc(NS(C)(=O)=O)ccc3O[C@H]2[C@@H](CO)O1)c1ccccc1	-0.7	-4.9	2.3	-0.3	-0.3
CCS(=O)(=O)Nc1ccc2c(c1)C(=O)N(C)[C@@H]1CC[C@H](CC(=O)NC3CCCCC3)O[C@H]1CO2	2.6	0.4	76.3*	-0.2	0.1
O=C(CN1CCN(C(c2ccccc2)c2ccccc2)CC1)Nc1ccc(N2CCOCC2)cc1	1.3	-1.5	-6.0	2.0	43.0*
COc1cccc(N2CCN(C(=O)c3cccc(NC4=NC5CS(=O)(=O)CC5S4)c3)CC2)c1 (stereo not drawn)	2.9	3.6	34.8*	-0.2	-0.2
COc1ccc(C(=O)N(Cc2ccccc2)c2cccc(C)c2)cc1	1.5	2.5	10.0	-0.1	0.4
C[C@@H]1CCCCO[C@@H](CN(C)Cc2ccccc2)[C@@H](C)CN([C@H](C)CO)C(=O)c2cc(NC(=O)c3ccccc3)ccc2O1	.	-1.0	100.3*	.	-0.2
Cn1cnc(S(=O)(=O)N2CC[C@@H]3[C@@H](CO)Nc4ccc(-c5ccccc5)cc4[C@@H]32)c1	0.6	-1.1	-0.2	-0.8	-0.2
Cc1noc(C)c1NC(=O)Nc1ccc2c(c1)C(=O)N([C@H](C)CO)C[C@@H](C)[C@H](CN(C)S(=O)(=O)c1ccc(F)cc1)O2	3.2	1.6	86.4*	0.5	-0.3
CC(=O)Oc1cccc(C2=CC(=O)CC(C)(C)C2=O)c1	6.8	1.9	21.6*	2.6	0.0
C[C@@H]1CCCCO[C@H](CN(C)C(=O)CCC(F)(F)F)[C@@H](C)CN([C@H](C)CO)C(=O)c2cc(NC(=O)Nc3ccc4c(c3)OCO4)ccc2O1	-4.6	-2.2	18.8	-0.1	-0.4
COc1ccc(NC(=O)N(C)C[C@@H]2Oc3c(NC(=O)Nc4ccc5c(c4)OCO5)cccc3C(=O)N([C@@H](C)CO)C[C@H]2C)cc1	1.1	-0.8	2.8	.	-0.2
CCCC#Cc1ccc2c(c1)O[C@@H](CN(C)C(=O)C1CCCCC1)[C@@H](C)CN([C@@H](C)CO)S2(=O)=O	.	1.6	.	0.2	.
COc1ccc(C2CN=NC23CCc2ccccc2C3=O)cc1 (stereo not drawn)	6.5	15.9*	-3.3	4.5	0.0
CCC(=O)Nc1ccc2c(c1)C(=O)N(C)[C@H]1CC[C@H](CC(=O)O)O[C@H]1CO2	-1.5	0.6	-1.4	0.2	0.0
O=C(NCc1cccnc1)C(=O)NCC(c1ccco1)N1CCN(c2ccccc2)CC1 (stereo not drawn)	4.8	-1.6	21.0*	.	.
O=C(c1cccc(F)c1)N1C[C@H]2[C@@H](c3ccccc31)[C@H](CO)N2C(=O)C1CCOCC1	3.5	0.9	-7.7	-0.1	-0.2
O=C1c2ccccc2C(=O)c2c1cccc2N(CCO)CCO	1.2	13.0*	-2.0	.	0.1
Cc1cccc(-c2ccc([C@H]3[C@H]4CN(C(=O)c5ccncc5)CCCCN4[C@H]3CO)cc2)c1	1.9	0.2	21.9*	0.1	0.3
O=C1c2cccc3c([N+](=O)[O-])ccc(c23)C(=O)N1O	1.8	0.8	0.4	2.0	-0.5
O=C(C[C@@H]1CC[C@H]2[C@@H](COC[C@H](O)CN2Cc2ccc(F)cc2)O1)NCCc1ccccc1	0.7	-2.7	-8.6	0.4	0.0
C[C@@H]1CN([C@H](C)CO)C(=O)c2cc(NC(=O)NC3CCCCC3)ccc2O[C@@H](C)CCCCO[C@@H]1CN(C)C(=O)NC1CCCCC1	0.5	0.1	17.4	11.9	-0.2
CCN(CC)C(=O)c1sc(NC(=O)C(C)C)c(C#N)c1C	-1.0	1.4	-4.6	.	43.8*
CO[C@H]1CN(C)C(=O)c2cc(NC(C)=O)ccc2OC[C@H](C)N(C(=O)CN(C)C)C[C@H]1C	0.7	-3.6	44.1*	0.0	.
O=C1c2cccc(NCCCNCCO)c2C(=O)c2cccc(NCCCNCCO)c21	7.9	12.8*	-2.9	5.2	0.0
SMILES	ERAP1 HTS inh	F508del corr	DENV2 CPE	E-selectin induc	FGF22 binding
COCCCNC(=O)Cn1ccc(NC(=O)OCc2ccccc2)nc1=O	-1.0	1.7	.	-0.5	-0.1
COc1ccccc1CN1CCNC(=O)C1CC(=O)NCC1CCOCC1 (stereo not drawn)	-3.3	-0.3	-3.6	.	0.1
C[C@H](CO)N1C[C@H](C)[C@H](CN(C)CC2CC2)Oc2ccc(NC(=O)Nc3ccc(F)cc3)cc2CC1=O	1.9	1.9	41.8*	.	-0.7
CC(=O)Oc1ccc(C2=Cc3ccc(OC(C)=O)cc3OC2C)cc1 (stereo not drawn)	2.6	1.7	-2.7	118.3*	43.4*
O=C(C[C@H]1CC[C@H]2[C@@H](COC[C@@H](O)CN2C(=O)c2ccc(F)cc2)O1)NCCCN1CCOCC1	0.3	-0.8	20.2*	-0.1	-0.2
CC1CC(=O)C(C2c3ccccc3CCN2C(=O)CCl)C(=O)C1 (stereo not drawn)	3.1	0.9	5.8	.	44.1*
COCCNC(=O)C(c1ccc(C)o1)N(CCOC)C(=O)Cn1nnc2ccccc21 (stereo not drawn)	-1.4	1.9	1.6	.	43.6*
O=C(Cc1ccccc1)N1CC(=O)N2[C@H](C1)[C@H](c1ccc(C3=CCCC3)cc1)[C@@H]2CO	-0.2	-2.9	7.5	0.0	.
C[C@@H]1CN([C@H](C)CO)C(=O)c2cccc(NS(=O)(=O)c3ccc(F)cc3)c2O[C@@H]1CN(C)Cc1ccc(-c2ccccc2)cc1	0.6	-5.1	-2.5	-0.1	0.2
CN(C(=O)COC(=O)c1ccc([N+](=O)[O-])cc1)c1ccccc1	0.0	-0.6	-3.3	.	0.5
C[C@H](NC(=O)C[C@@H]1C[C@H]2c3cc(NC(=O)NC4CCCC4)ccc3O[C@H]2[C@H](CO)O1)c1ccccc1	-2.0	-1.2	26.8*	0.2	0.2
CCOC(=O)C1CCCN(C(=O)c2ccc3nc(-c4ccc(OC)c(OC)c4)c(-c4ccc(OC)c(OC)c4)nc3c2)C1 (stereo not drawn)	33.8*	-4.8	15.3	.	0.1
COc1ccc2c(c1)C(=O)CC(c1ccc3c(c1)OCCO3)O2 (stereo not drawn)	-2.9	11.7*	-0.3	0.0	-0.4
C[C@H](CO)N1C[C@H](C)[C@H](CN(C)S(=O)(=O)c2ccccc2)Oc2c(NC(=O)Nc3cccc4ccccc34)cccc2C1=O	-0.1	0.3	-6.3	0.9	0.2
CCOc1cc(/C=N/NC(=O)C(=O)N/N=C/c2ccc(O)c(OCC)c2)ccc1O	1.0	-10.6	0.2	.	0.1
CCCN(C)C[C@H]1Oc2cc(C#CC3CCCC3)ccc2S(=O)(=O)N([C@H](C)CO)C[C@H]1C	-12.7	1.0	10.6	0.1	-0.1
CC(C)(C)OC(=O)NCc1ccc(CNC(=O)c2[nH]cnc2C(=O)N[C@@H](Cc2ccccc2)C(=O)OC(C)(C)C)cc1	.	-5.8	7.0	0.5	12.5*
Cc1ccc(S(=O)(=O)N2CCN(C(=O)C(O)c3ccccc3)CC2)cc1 (stereo not drawn)	0.4	-0.6	37.3*	-0.3	0.0
C[C@@H]1CN([C@@H](C)CO)C(=O)c2cccc(NC(=O)CCCCCC(=O)Nc3ccccc3N)c2O[C@@H]1CN(C)S(=O)(=O)c1ccc(Cl)cc1	-5.4	1.5	2.0	-0.1	0.3
COc1ccc(-n2nc3ccc(N)cc3n2)cc1	7.3	2.4	3.5	0.7	-0.2
CCCC(=O)Nc1ccc2c(c1)OC[C@H](C)N(C(=O)c1ccccn1)C[C@H](C)[C@H](OC)CN(C)C2=O	-4.3	-0.4	-12.6	0.0	-0.1
COc1ccc(C(=O)NC(=S)NNC(=O)c2ccc(NC(C)=O)cc2)cc1Br	4.1	-1.4	10.2	.	43.0*
Cc1ccnc(NC(=O)c2ccc(Cl)c(NC(=O)CCc3ccccc3)c2)c1	-0.5	1.2	13.1	1.8	.
